Active and inactive are the calls of the source. The calls are words filed in the database; no cut-off is given here.
Key:
[1] = test system: Mus musculus; experiment: Toxicity in human HepG2 cells xenografted Balb/C mouse assessed as behaviour changes at 2.5 to 10 mg/kg administered every 2 days for 3 weeks; format: organism-based; set-up: dose 2.5-10 mg/kg; details: in vivo
Procedure, shortened: (§1)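 Female Balb/C and nude mice (5–6 weeks) carried right-flank HepG2 xenografts (5 × 10⁶ cells). From ~100 mm³ tumor volume they were dosed at 2.5–10 mg/kg every two days for three weeks, six per group, with saline controls. Toxicity signs and mortality were checked daily. Body weight was measured every two days; feeding and behavior were observed.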

[2] = test system: Mus musculus; experiment: Toxicity in human HepG2 cells xenografted Balb/C mouse assessed as feeding at 2.5 to 10 mg/kg administered every 2 days for 3 weeks; format: organism-based; set-up: dose 2.5-10 mg/kg; details: in vivo; procedure, shortened: as §1
[3] = test system: Mus musculus; experiment: Toxicity in human HepG2 cells xenografted Balb/C mouse assessed as weight loss at 2.5 to 10 mg/kg administered every 2 days for 3 weeks; format: organism-based; set-up: dose 2.5-10 mg/kg; details: in vivo; procedure, shortened: as §1
[4] = test system: HepG2; experiment: Antitumor activity against human HepG2 cells xenografted in Balb/C mouse assessed as tumor growth inhibition rate compound administered every 2 days for 3 weeks measured on day 20; format: functional, cell-based
Procedure, shortened: (§2)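 HepG2 cells (5 × 10⁶/mouse) in HBSS implanted in the right flank of 5–6-week-old female Balb/C and athymic nude mice, six per group. Dosing began once tumors reached ~100 mm³: three weeks at 2.5, 5 or 10 mg/kg every two days, or Taxol 5 mg/kg every four days; controls got physiological saline. Tumor volume = π/6 × length × width². T/C (%) = treated/control tumor volume × 100. Inhibition = (1 − treated/control tumor weight) × 100.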

[5] = test system: HepG2; experiment: Antitumor activity against human HepG2 cells xenografted in Balb/C mouse assessed as tumor growth inhibition rate at 10 mg/kg administered every 2 days for 3 weeks measured on day 20; format: functional; details: read-out: TGI; procedure, shortened: as §2
[6] = test system: HepG2; experiment: Antitumor activity against human HepG2 cells xenografted in Balb/C mouse assessed as tumor growth inhibition rate at 5 mg/kg administered every 2 days for 3 weeks measured on day 20; format: functional; details: read-out: TGI; procedure, shortened: as §2
[7] = test system: HepG2; experiment: Antitumor activity against human HepG2 cells xenografted in Balb/C mouse assessed as tumor growth inhibition rate at 2.5 mg/kg administered every 2 days for 3 weeks measured on day 20; format: functional; details: read-out: TGI; procedure, shortened: as §2
[8] = target: T1, Tubulin (Homo sapiens) (UniProt P68371+Q9H4B7+P0DPH7+P68366+Q13509+Q71U36+P04350+Q3ZCM7+P07437+P68363+Q9BQE3+Q6PEY2+Q13885+Q9BVA1+Q9BUF5); experiment: Decrease in unassembled tubulin level in human HepG2 cells at 0.1 to 0.5 uM after 24 hrs by Western blot analysis; format: cell-based
Procedure, shortened: (§3)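 HepG2 cells were treated at 0.1 or 0.5 μM for 24 h and washed three times in PBS. They were lysed on ice for 30 min in 20 mM Tris-HCl pH 6.8, 1 mM MgCl₂, 2 mM EGTA, 1 mM PMSF, 1 mM orthovanadate, 0.5% NP-40 and protease inhibitor. Tubulin was immunoblotted with α-tubulin antibody and HRP secondary, with chemiluminescent detection.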

[9] = target: T1, Tubulin (Homo sapiens); experiment: Increase in polymerized tubulin level in human HepG2 cells at 0.1 to 0.5 uM after 24 hrs by Western blot analysis; format: cell-based; procedure, shortened: as §3
[10] = target: T2, Tubulin (Sus scrofa) (UniProt P02554+P02550); experiment: Stabilization of purified pig brain tubulin polymerization at 20 uM measured every 30 seconds by spectrophotometry
T2 sequence (P02550 whole entry, looked up): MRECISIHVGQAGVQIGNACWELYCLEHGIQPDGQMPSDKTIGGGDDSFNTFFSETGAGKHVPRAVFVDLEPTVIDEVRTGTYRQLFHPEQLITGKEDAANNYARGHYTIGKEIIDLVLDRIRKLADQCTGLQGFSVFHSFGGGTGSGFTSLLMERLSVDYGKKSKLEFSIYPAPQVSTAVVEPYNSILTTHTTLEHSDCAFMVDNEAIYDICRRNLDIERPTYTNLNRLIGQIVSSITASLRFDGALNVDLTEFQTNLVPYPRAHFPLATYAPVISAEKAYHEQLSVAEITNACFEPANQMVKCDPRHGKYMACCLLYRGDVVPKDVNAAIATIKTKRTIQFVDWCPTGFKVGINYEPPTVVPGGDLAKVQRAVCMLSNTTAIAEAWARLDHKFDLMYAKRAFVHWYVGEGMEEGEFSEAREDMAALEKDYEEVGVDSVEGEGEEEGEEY
T2 sequence (P02554 whole entry, looked up): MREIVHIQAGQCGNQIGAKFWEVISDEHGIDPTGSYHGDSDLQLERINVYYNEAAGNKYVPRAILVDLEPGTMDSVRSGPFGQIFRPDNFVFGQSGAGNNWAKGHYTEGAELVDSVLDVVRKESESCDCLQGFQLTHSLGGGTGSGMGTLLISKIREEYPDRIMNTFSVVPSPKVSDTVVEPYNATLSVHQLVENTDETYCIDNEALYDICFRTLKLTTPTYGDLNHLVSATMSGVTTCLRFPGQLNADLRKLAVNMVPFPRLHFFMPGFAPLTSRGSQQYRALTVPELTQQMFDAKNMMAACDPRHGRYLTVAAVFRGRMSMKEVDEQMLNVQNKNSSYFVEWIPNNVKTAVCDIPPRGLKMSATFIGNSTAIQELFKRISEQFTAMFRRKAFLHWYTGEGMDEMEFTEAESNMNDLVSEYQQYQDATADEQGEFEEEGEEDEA
Procedure, shortened: (§4)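 It was pre-incubated 5 min with compound (5, 10, 20 μM), Taxol (5, 20 μM) or DMSO. GTP was added to 1 mM final to start assembly, followed as the rise in absorbance at 340 nm at 37 °C.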

[11] = target: T2, Tubulin (Sus scrofa); experiment: Stabilization of purified pig brain tubulin polymerization at 10 uM measured every 30 seconds by spectrophotometry; procedure, shortened: as §4
[12] = target: T2, Tubulin (Sus scrofa); experiment: Stabilization of purified pig brain tubulin polymerization at 5 uM measured every 30 seconds by spectrophotometry; procedure, shortened: as §4
[13] = target: T2, Tubulin (Sus scrofa); experiment: Stabilization of purified pig brain tubulin polymerization measured every 30 seconds by spectrophotometry; procedure, shortened: as §4
[14] = target: T2, Tubulin (Sus scrofa); experiment: Induction of purified pig brain tubulin depolymerization at 5 to 20 uM measured every 30 seconds by spectrophotometry; procedure, shortened: as §4
[15] = test system: HepG2; experiment: Cell cycle arrest in human HepG2 cells assessed as accumulation at G2/M phase at 1 uM after 24 hrs by flow cytometry (reference value: 17.07 %); format: functional
[16] = test system: HepG2; experiment: Cell cycle arrest in human HepG2 cells assessed as accumulation at G2/M phase at 0.2 uM after 24 hrs by flow cytometry (reference value: 17.07 %); format: functional
[17] = test system: HepG2; experiment: Cell cycle arrest in human HepG2 cells assessed as accumulation at G2/M phase at after 24 hrs by flow cytometry; format: functional, cell-based
[18] = test system: HepG2; experiment: Effect on microtubule network in human HepG2 cells assessed as abnormal mitotic spindles at 1 uM after 24 hrs by propidium iodide-FITC-based staining method; format: cell-based
Procedure, shortened: (§5)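 HepG2 cells were treated with 1.0 μM for 24 h. They were washed in PBS, fixed in cold 4% PFA for 10 min and blocked for 1 h in 5% goat serum/0.3% Triton/PBS. Staining used monoclonal anti-α-tubulin overnight at 4 °C, then Alexa Fluor 488 anti-mouse IgG for 30 min at room temperature, with propidium iodide for DNA. Cells were imaged by fluorescence or confocal microscopy.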

[19] = test system: HepG2; experiment: Effect on microtubule network in human HepG2 cells assessed as multiple tubulin bundles without chromosomes aligned at the metaphase plate with more dispersion of the chromosomes at 1 uM after 24 hrs by propidium iodide-FITC-based staining method; format: cell-based; procedure, shortened: as §5
[20] = Ratio of taxol IC50 to compound IC50 for mouse C26 cells by MTT assay; format: functional
[21] = test system: A2780; experiment: Cytotoxicity against taxol-resistant human A2780 cells by MTT assay; format: functional, cell-based
[22] = Cytotoxicity against human MCF7/ADR cells by MTT assay; format: functional, cell-based; details: NCI/ADR-RES
[23] = test system: HCT-8; experiment: Cytotoxicity against taxol-resistant human HCT8 cells by MTT assay; format: functional, cell-based
[24] = test system: DU-145; experiment: Cytotoxicity against human DU145 cells by MTT assay; format: functional, cell-based
[25] = Cytotoxicity against human A2780S cells by MTT assay; format: functional, cell-based; details: A2780
[26] = test system: PC-3; experiment: Cytotoxicity against human PC3 cells by MTT assay; format: functional, cell-based
[27] = Cytotoxicity against human ES2 cells by MTT assay; format: functional, cell-based; details: ES-2
[28] = test system: SK-OV-3; experiment: Cytotoxicity against human SKOV3 cells by MTT assay; format: functional, cell-based
[29] = test system: SK-HEP1; experiment: Cytotoxicity against human SKHEP1 cells by MTT assay; format: functional, cell-based
[30] = test system: MCF7; experiment: Cytotoxicity against human MCF7 cells by MTT assay; format: functional, cell-based
[31] = test system: Bel-7402; experiment: Cytotoxicity against human Bel7402 cells by MTT assay; format: functional, cell-based
[32] = Cytotoxicity against human SPC-A1 cells by MTT assay; format: functional, cell-based; details: SPCA1
[33] = Cytotoxicity against human H460 cells by MTT assay; format: functional, cell-based; details: NCI-H460
[34] = test system: NCI-H358; experiment: Cytotoxicity against human NCI-H358 cells by MTT assay; format: functional, cell-based
[35] = test system: HT-29; experiment: Cytotoxicity against human HT-29 cells by MTT assay; format: functional, cell-based
[36] = Cytotoxicity against mouse C26 cells by MTT assay; format: functional, cell-based
[37] = test system: HCT-15; experiment: Cytotoxicity against human HCT15 cells by MTT assay; format: functional, cell-based
[38] = Cytotoxicity against human LO2 cells by MTT assay; format: cell-based; details: L02
Procedure, shortened: (§6)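 Log-phase cells were diluted to 40,000–50,000 cells/mL in medium with 10% FBS, 2 mM glutamine and antibiotics (37 °C, 5% CO₂). They were seeded in 96-well plates and treated with a range of doses. MTT was added for 4 h, the formazan was dissolved in DMSO, and absorbance was read at 590 nm.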

[39] = test system: A-375; experiment: Cytotoxicity against human A375 cells by MTT assay; format: functional, cell-based; procedure, shortened: as §6
[40] = test system: K562; experiment: Cytotoxicity against human K562 cells by MTT assay; format: functional, cell-based; procedure, shortened: as §6
[41] = test system: HepG2; experiment: Cytotoxicity against human HepG2 cells by MTT assay; format: functional, cell-based; procedure, shortened: as §6
[42] = test system: HepG2; experiment: Induction of microtubule polymerization in human HepG2 cells at 1 uM after 24 hrs by propidium iodide-FITC-based staining method
[43] = test system: HepG2; experiment: Antitumor activity against human HepG2 cells xenografted in Balb/C mouse assessed as tumor volume T/C ratio at 5 mg/kg administered every 2 days for 3 weeks measured on day 20 relative to control
[44] = test system: HepG2; experiment: Antitumor activity against human HepG2 cells xenografted in Balb/C mouse assessed as tumor volume T/C ratio at 10 mg/kg administered every 2 days for 3 weeks measured on day 20 relative to control
[45] = test system: HepG2; experiment: Antitumor activity against human HepG2 cells xenografted in Balb/C mouse assessed as tumor volume T/C ratio at 2.5 mg/kg administered every 2 days for 3 weeks measured on day 20 relative to control

Q: With `CCC(=O)Oc1cc(/C=C/C(=O)c2ccc(OC)c3c2OC(C)(C)C=C3)ccc1OC` as the compound, how does the Activity [1] read?
A: Non-toxic

Q: What about the Activity [2] of the same compound?
A: Non-toxic

Q: What about the Activity [3] of the same compound?
A: Non-toxic

Q: What about the TGI [4] of the same compound?
A: Dose-dependent effect

Q: And the inhibition in vivo at 10 mg/kg [5]?
A: 69.7%

Q: What about the inhibition in vivo at 5 mg/kg [6] of the same compound?
A: 57.6%

Q: And the inhibition in vivo at 2.5 mg/kg [7]?
A: 54.3%

Q: And the Activity [8]?
A: Active

Q: What about the Activity [9] of the same compound?
A: Active

Q: And the Activity [10]?
A: 32%

Q: What about the Activity [11] of the same compound?
A: 16.3%

Q: What about the Activity [12] of the same compound?
A: 10%

Q: And the Activity [13]?
A: Dose-dependent effect

Q: What about the Activity [14] of the same compound?
A: inactive

Q: What about the Activity [15] of the same compound?
A: 76.02%

Q: And the Activity [16]?
A: 67.76%

Q: And the Activity [17]?
A: Dose-dependent effect

Q: And the Activity [18]?
A: Active

Q: What about the Activity [19] of the same compound?
A: Active

Q: What about the “Ratio IC50” value [20] of the same compound?
A: 3

Q: What about the IC50 [21] of the same compound?
A: 1330 nM

Q: What about the IC50 [22] of the same compound?
A: 160 nM

Q: What about the IC50 [23] of the same compound?
A: 1690 nM

Q: And the IC50 [24]?
A: 190 nM

Q: And the IC50 [25]?
A: 220 nM

Q: What about the IC50 [26] of the same compound?
A: 90 nM

Q: And the IC50 [27]?
A: 100 nM

Q: What about the IC50 [28] of the same compound?
A: 350 nM

Q: And the IC50 [29]?
A: 320 nM

Q: What about the IC50 [30] of the same compound?
A: 190 nM

Q: What about the IC50 [31] of the same compound?
A: 400 nM

Q: And the IC50 [32]?
A: 22300 nM

Q: What about the IC50 [33] of the same compound?
A: 4050 nM

Q: What about the IC50 [34] of the same compound?
A: 150 nM

Q: What about the IC50 [35] of the same compound?
A: 200 nM

Q: And the IC50 [36]?
A: 310 nM

Q: What about the IC50 [37] of the same compound?
A: 100 nM

Q: What about the IC50 [38] of the same compound?
A: > 10000 nM

Q: And the IC50 [39]?
A: 240 nM

Q: And the IC50 [40]?
A: 160 nM

Q: And the IC50 [41]?
A: 90 nM

Q: What about the Activity [42] of the same compound?
A: Active

Q: And the T/C at 5 mg/kg [43]?
A: 32.4%

Q: And the T/C at 10 mg/kg [44]?
A: 33.9%

Q: What about the T/C at 2.5 mg/kg [45] of the same compound?
A: 34.9%

— ChEMBL document CHEMBL2331170, “Synthesis and biological evaluation of novel pyranochalcone derivatives as a new class of microtubule stabilizing agents” (Eur J Med Chem, 2013)
